Results published in publication PMC6457116 (ACS chemical biology, 2018).

Test system: IMR-90 human lung fibroblasts
Assay: Mammalian cell viability, Cell Titer Glo
Format: cell-based
Conditions: 1 μg mL^−1 doxorubicin
Summary of the method: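 IMR-90 fibroblasts from ATCC, grown in EMEM with 10% FBS and Pen-Strep at 37 °C, 5% CO2, split 1:3 at confluence. Seeded 20,000 cells/well and left overnight to adhere. Then treated 24 h or 48 h with 50 μM test compound (0.5% DMSO), 0.5% DMSO, 10% DMSO or doxorubicin hydrochloride (given as 1 μg mL−1 and 1.7 μM). CellTiter-Glo ATP luminescence, no-cell background. Percent death versus 0.5% DMSO.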

SMILES: COc1cccc2c1C(=O)c1c(O)c3c(c(O)c1C2=O)C[C@@](O)(C(=O)CO)C[C@@H]3O[C@H]1C[C@H](N)[C@H](O)[C@H](C)O1 [doxorubicin]
- cells dead (24 h): 50%
- cell death (in words) (48 h): near complete cell death
